Calls of active or inactive are those of the source. The rule behind the calls is not given here.
Experiments:
[1] = test system: Jurkat; assay: Cytotoxicity against human Jurkat cells after 72 hrs by MTT assay; type: functional, cell-based
[2] = test system: HeLa; assay: Cytotoxicity against human HeLa cells after 72 hrs by MTT assay; type: functional, cell-based
[3] = test system: A549; assay: Cytotoxicity against human A549 cells after 72 hrs by MTT assay; type: functional, cell-based; conditions: A549, 72 h
[4] = Cytotoxicity against human SEM cells after 72 hrs by MTT assay; type: functional, cell-based
[5] = test system: K562; assay: Cytotoxicity against human K562 cells after 72 hrs by MTT assay; type: functional, cell-based; conditions: K562, 72 h
[6] = test system: HL-60; assay: Cytotoxicity against human HL60 cells after 72 hrs by MTT assay; type: functional, cell-based; conditions: HL-60, 72 h
[7] = Cytotoxicity against human RS4:11 cells after 72 hrs by MTT assay; type: functional, cell-based; conditions: RS4-11, 72 h
[8] = test system: Jurkat; assay: Induction of apoptosis in human Jurkat cells assessed as increase in late apoptotic cells after 24 hrs by FITC-conjugated annexin V and propidium iodide staining-based flow cytometry; type: functional, cell-based
How it was run: (§1)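 Jurkat cells exposed for 24 and 48 h, over a range of 1.25–100 µM, then co-stained with Annexin-V-FITC and propidium iodide. Read by flow cytometry, excitation 488 nm, emission 525 and 585 nm. Quadrants scored as A+/PI− (early apoptotic) and A+/PI+ (late apoptotic), compared with untreated cells. Mean ± SEM of three independent experiments.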

[9] = test system: Jurkat; assay: Cell cycle arrest in human Jurkat cells assessed as accumulation at G2/M phase after 48 hrs using propidium iodide staining by flow cytometry; type: functional, cell-based
How it was run: (§2)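 Exponentially growing Jurkat cells, 2.5×10^5, exposed to 1.25–100 µM for 48 h. Cells fixed in ice-cold 70% ethanol, lysed in buffer with RNase A and 0.1% Triton X-100, stained with propidium iodide. Cell-cycle phases read by flow cytometry. Mean ± SEM of three independent experiments; two-sided Student's t test against control.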

[10] = test system: Jurkat; assay: Cell cycle arrest in human Jurkat cells assessed as decrease in G1 phase phase after 48 hrs using propidium iodide staining by flow cytometry; type: functional, cell-based; how it was run: as §2
[11] = test system: Jurkat; assay: Cell cycle arrest in human Jurkat cells assessed as decrease in S phase phase after 48 hrs using propidium iodide staining by flow cytometry; type: functional, cell-based; how it was run: as §2
[12] = test system: PBL; assay: Cytotoxicity against human PBL after 72 hrs by MTT assay; type: cell-based
How it was run: (§3)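 PBL from healthy donors separated on a density gradient, washed, held at 1.0×10^6 cells/mL in RPMI-1640 with 10% FCS overnight. Non-adherent cells resuspended at 5×10^5 cells/mL. Stimulated cultures received 2.5 µg/mL PHA; resting cultures had none. Compound at several concentrations for 72 h, viability by MTT, IC50 taken. Mean ± SEM of three experiments.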

[13] = test system: PBL; assay: Cytotoxicity against PHA-stimulated human PBL after 72 hrs by MTT assay; type: cell-based; how it was run: as §3
[14] = test system: Jurkat; assay: Cell cycle arrest in human Jurkat cells assessed as accumulation at G1 phase after 48 hrs using propidium iodide staining by flow cytometry; type: functional, cell-based; how it was run: as §2
[15] = test system: Jurkat; assay: Cell cycle arrest in human Jurkat cells assessed as accumulation at G1 phase at 50 uM after 48 hrs using propidium iodide staining by flow cytometry; type: functional, cell-based; how it was run: as §2
[16] = test system: Jurkat; assay: Cytotoxicity against human Jurkat cells assessed as cell viability at 50 uM after 48 hrs by MTT assay in presence of 100 uM pan-caspase inhibitor z-VAD; type: functional
How it was run: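 Jurkat cells exposed to compound for 48 h with or without 100 µM of the pan-caspase inhibitor z-VAD.fmk. Percent viability read by MTT. Mean ± SEM.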

[17] = test system: Jurkat; assay: Induction of apoptosis in human Jurkat cells assessed as early apoptotic cells at 50 uM after 48 hrs by FITC-conjugated annexin V and propidium iodide staining-based flow cytometry relative to control; type: functional; how it was run: as §1
[18] = test system: Jurkat; assay: Induction of apoptosis in human Jurkat cells assessed as late apoptotic cells at 50 uM after 48 hrs by FITC-conjugated annexin V and propidium iodide staining-based flow cytometry relative to control; type: functional; how it was run: as §1
[19] = test system: Jurkat; assay: Induction of apoptosis in human Jurkat cells assessed as viable cells at 50 uM after 48 hrs by FITC-conjugated annexin V and propidium iodide staining-based flow cytometry relative to control; type: functional; conditions: read-out: Activity; how it was run: as §1
[20] = test system: Jurkat; assay: Induction of apoptosis in human Jurkat cells assessed as necrotic cells at 50 uM after 48 hrs by FITC-conjugated annexin V and propidium iodide staining-based flow cytometry relative to control; type: functional; how it was run: as §1
[21] = test system: Jurkat; assay: Induction of apoptosis in human Jurkat cells assessed as early apoptotic cells at 50 uM after 24 hrs by FITC-conjugated annexin V and propidium iodide staining-based flow cytometry relative to control; type: functional; how it was run: as §1
[22] = test system: Jurkat; assay: Induction of apoptosis in human Jurkat cells assessed as late apoptotic cells at 50 uM after 24 hrs by FITC-conjugated annexin V and propidium iodide staining-based flow cytometry relative to control; type: functional; how it was run: as §1
[23] = test system: Jurkat; assay: Induction of apoptosis in human Jurkat cells assessed as DNA fragmentation at 25 to 50 uM after 48 hrs by agarose gel electrophoresis; type: functional, cell-based
How it was run: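 Genomic DNA taken from treated Jurkat cells by salting out after 48 h. 1 µg run on 1.5% agarose in TAE at 50 V for 6 h. Gel stained with ethidium bromide and imaged under UV light.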

[24] = test system: Jurkat; assay: Induction of apoptosis in human Jurkat cells assessed as viable cells at 50 uM after 24 hrs by FITC-conjugated annexin V and propidium iodide staining-based flow cytometry relative to control; type: functional; conditions: read-out: Activity; how it was run: as §1
[25] = test system: Jurkat; assay: Induction of apoptosis in human Jurkat cells assessed as necrotic cells at 50 uM after 24 hrs by FITC-conjugated annexin V and propidium iodide staining-based flow cytometry relative to control; type: functional; how it was run: as §1

SMILES	IC50 [1] [µM]	IC50 [2] [µM]	IC50 [3] [µM]	IC50 [4] [µM]	IC50 [5] [µM]	IC50 [6] [µM]	IC50 [7] [µM]	other results
CC1=CC[C@]2(C)[C@@H]([C@@H](OC(=O)c3ccc(O)cc3)C1)[C@](O)(C(C)C)C[C@@H]2O	40.3	56.5	83.7	22.4	95	3.5	33.4	
COc1ccc(C(=O)O[C@H]2CC(C)=C[C@@H](OC(C)=O)[C@@]3(C)[C@@H](OC(C)=O)C[C@@](O)(C(C)C)[C@H]23)cc1	62.2	> 100	> 100	32.9	> 100	83.5	42.9	
COc1ccc(C(=O)O[C@H]2C=C(C)C(=O)C[C@@]3(C)CC[C@@](O)(C(C)C)[C@H]23)cc1	40.5	29.7	31.8	28.4	> 100	38.9	28.6	
COc1ccc(C(=O)OCC2=CC[C@@]3(C)CC[C@]4(C(C)C)O[C@]34CC2)cc1	> 100	> 100	> 100	84	> 100	> 100	60.9	
COc1ccc(C(=O)O[C@H]2CC(C)=C[C@H](O)[C@@]3(C)[C@@H](OC(C)=O)C[C@@](O)(C(C)C)[C@H]23)cc1	5.9	52.9	79.6	18.1	48.2	23	34.4	Activity [8]: Dose-dependent effect; Activity [9]: Dose-dependent effect; Activity [10]: Active; Activity [11]: Active; IC50 [12]: 20.5 µM; IC50 [13]: 27.2 µM
COc1ccc(C(=O)O[C@@H]2C=C(C)CC[C@]3(O)[C@H](C(C)C)CC(=O)[C@]23C)cc1 [SIOL ANISATE]	> 100	> 100	> 100	23.9	> 100	> 100	> 100	
COc1ccc(C(=O)O[C@H]2CC(C)=C[C@@H](O)[C@@]3(C)[C@@H](OC(C)=O)C[C@@](O)(C(C)C)[C@H]23)cc1	33.6	> 100	> 100	> 100	85.2	24	70.4	
C=C1C[C@H](OC(=O)c2ccc(O)cc2)[C@@H]2[C@](C)(CC[C@@]2(O)C(C)C)C[C@@H]1O	55	> 100	> 100	34.7	> 100	43.4	29	
CC1=C[C@H](OC(=O)c2ccc(O)cc2)[C@@H]2[C@](C)(CC[C@@]2(O)C(C)C)CC1=O	40.5	26.1	14.5	24.4	> 100	82.5	28.2	
COc1ccc(C(=O)O[C@H]2CC(C)=C[C@H](OC(C)=O)[C@]3(C)[C@@H]2[C@](O)(C(C)C)C[C@@H]3O)cc1	9.1	52.6	> 100	26.5	70.4	14.9	26.8	Activity [8]: Dose-dependent effect; Activity [14]: Active; IC50 [12]: 30.3 µM; IC50 [13]: 33.7 µM; Activity [15]: inactive
COc1ccc(C(=O)OCC2=CC[C@@]3(C)CCC(C(C)C)=C3CC2)cc1	25.6	> 100	> 100	25.5	67	30.7	44.1	
COc1ccc(C(=O)O[C@H]2CC(C)=CC[C@@]3(C)CC[C@@](O)(C(C)C)[C@H]23)cc1 [FERUTIDIN]	30.5	> 100	31.9	18.2	67.8	20.1	17.6	
COc1ccc(C(=O)O[C@H]2CC(C)=C[C@H](OC(C)=O)[C@@]3(C)[C@@H](OC(C)=O)C[C@@](O)(C(C)C)[C@H]23)cc1	3.3	14.5	23.3	15	39.6	11.3	2.8	Activity [8]: Dose-dependent effect; Activity [16]: 13%; Activity [14]: Active; Activity [17]: 0.1%; Activity [18]: 67.4%; viability at 50 µM [19]: 4.7%; IC50 [12]: 6.6 µM; Activity [20]: 27.8%; IC50 [13]: 9.4 µM; Activity [21]: 5.8%; Activity [22]: 41.7%; Activity [15]: inactive; Activity [23]: inactive; viability at 50 µM [24]: 36.5%; Activity [25]: 16%
C/C=C(\C)C(=O)O[C@H]1C[C@@]2(C)O[C@H]2[C@@H](OC(C)=O)[C@@]2(C)CC[C@@](O)(C(C)C)[C@H]12	> 100	> 100	> 100	> 100	> 100	> 100	> 100	
